Source: ChEMBL document CHEMBL1165965, “Synthesis and structure-activity relationships of 1,2,3,4-tetrahydropyrido[2,3-b]pyrazines as potent and selective inhibitors of the anaplastic lymphoma kinase” (Bioorg Med Chem, 2010)

Columns and labels:
[1] = target: T1, Bone morphogenetic protein receptor type-2 (Homo sapiens) (UniProt Q13873); assay: Inhibition of BMPR2 at 1 uM
T1 sequence (whole entry): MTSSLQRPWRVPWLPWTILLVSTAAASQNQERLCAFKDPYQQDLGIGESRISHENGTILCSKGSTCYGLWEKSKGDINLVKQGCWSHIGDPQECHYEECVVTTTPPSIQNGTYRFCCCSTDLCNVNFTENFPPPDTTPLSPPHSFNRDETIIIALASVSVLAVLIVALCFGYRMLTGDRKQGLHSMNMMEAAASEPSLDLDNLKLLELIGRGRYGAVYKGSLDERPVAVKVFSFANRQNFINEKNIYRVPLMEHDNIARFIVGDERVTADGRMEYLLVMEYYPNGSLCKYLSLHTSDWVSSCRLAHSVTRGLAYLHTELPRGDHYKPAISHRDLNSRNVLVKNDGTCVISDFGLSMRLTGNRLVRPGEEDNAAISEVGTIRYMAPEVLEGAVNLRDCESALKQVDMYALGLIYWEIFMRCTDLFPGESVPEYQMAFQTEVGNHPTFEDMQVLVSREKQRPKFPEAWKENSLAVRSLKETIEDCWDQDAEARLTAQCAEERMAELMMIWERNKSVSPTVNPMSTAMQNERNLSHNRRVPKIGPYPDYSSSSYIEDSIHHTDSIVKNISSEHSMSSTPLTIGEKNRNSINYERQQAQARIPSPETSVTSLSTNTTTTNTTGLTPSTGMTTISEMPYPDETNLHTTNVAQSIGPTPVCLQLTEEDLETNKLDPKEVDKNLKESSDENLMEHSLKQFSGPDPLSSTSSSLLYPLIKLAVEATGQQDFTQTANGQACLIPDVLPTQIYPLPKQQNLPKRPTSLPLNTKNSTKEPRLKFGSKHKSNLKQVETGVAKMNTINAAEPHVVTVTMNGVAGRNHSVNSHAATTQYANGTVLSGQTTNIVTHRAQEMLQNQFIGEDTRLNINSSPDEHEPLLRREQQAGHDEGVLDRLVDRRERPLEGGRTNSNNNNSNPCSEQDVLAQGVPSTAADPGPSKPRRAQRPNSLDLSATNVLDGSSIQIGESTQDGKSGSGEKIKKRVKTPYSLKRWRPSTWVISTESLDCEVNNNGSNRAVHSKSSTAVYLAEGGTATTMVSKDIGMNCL

[2] = target: Serine/threonine-protein kinase MRCK beta (Homo sapiens) (UniProt Q9Y5S2); assay: Inhibition of MRCKB at 1 uM
[3] = target: Serine/threonine-protein kinase 16 (Homo sapiens) (UniProt O75716); assay: Inhibition of STK16 at 1 uM
[4] = target: T2, Serine/threonine-protein kinase LATS1 (Homo sapiens) (UniProt O95835); assay: Inhibition of LATS1 at 1 uM
T2 sequence (whole entry): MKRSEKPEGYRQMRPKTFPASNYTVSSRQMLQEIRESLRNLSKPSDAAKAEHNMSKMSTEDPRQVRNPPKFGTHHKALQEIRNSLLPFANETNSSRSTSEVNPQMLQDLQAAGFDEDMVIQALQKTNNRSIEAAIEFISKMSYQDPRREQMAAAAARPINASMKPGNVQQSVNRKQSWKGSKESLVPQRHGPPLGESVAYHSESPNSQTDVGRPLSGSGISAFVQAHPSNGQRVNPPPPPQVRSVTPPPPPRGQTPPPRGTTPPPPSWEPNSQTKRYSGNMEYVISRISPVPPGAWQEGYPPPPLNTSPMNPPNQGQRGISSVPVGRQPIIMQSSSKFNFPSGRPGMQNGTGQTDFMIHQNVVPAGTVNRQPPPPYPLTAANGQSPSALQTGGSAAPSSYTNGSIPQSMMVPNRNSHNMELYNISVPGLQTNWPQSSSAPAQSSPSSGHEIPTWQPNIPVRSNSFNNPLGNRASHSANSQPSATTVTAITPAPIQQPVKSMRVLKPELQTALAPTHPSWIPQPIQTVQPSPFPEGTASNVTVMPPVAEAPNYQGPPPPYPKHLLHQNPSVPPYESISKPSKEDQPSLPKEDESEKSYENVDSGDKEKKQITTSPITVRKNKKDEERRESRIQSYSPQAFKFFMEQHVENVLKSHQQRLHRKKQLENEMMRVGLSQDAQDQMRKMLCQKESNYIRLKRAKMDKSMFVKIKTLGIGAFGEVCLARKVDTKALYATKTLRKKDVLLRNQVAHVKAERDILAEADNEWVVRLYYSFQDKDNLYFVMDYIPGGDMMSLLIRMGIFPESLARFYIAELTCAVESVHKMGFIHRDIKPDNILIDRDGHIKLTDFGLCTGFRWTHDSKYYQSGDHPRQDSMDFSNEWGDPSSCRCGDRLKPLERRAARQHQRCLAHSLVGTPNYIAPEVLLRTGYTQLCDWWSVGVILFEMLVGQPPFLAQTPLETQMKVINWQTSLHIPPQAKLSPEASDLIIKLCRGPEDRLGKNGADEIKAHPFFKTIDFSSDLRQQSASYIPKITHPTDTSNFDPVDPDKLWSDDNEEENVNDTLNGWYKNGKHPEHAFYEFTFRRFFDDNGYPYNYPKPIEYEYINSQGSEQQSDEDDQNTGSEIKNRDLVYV

[5] = target: Mast/stem cell growth factor receptor Kit (Homo sapiens) (UniProt P10721); assay: Inhibition of KIT at 1 uM
Method in brief: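 Single-concentration screen on the Ambit KINOMEscan platform, run against a panel of 250–400 kinases. Per-kinase inhibition was also summarized as S(90), the fraction of kinases inhibited by more than 90%.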

[6] = target: Ephrin type-A receptor 5 (Homo sapiens) (UniProt P54756); assay: Inhibition of EPHA5 at 1 uM
Method in brief: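 Single-concentration screen using Ambit Bioscience KINOMEscan technology across a panel of 250–400 kinases. Per-kinase inhibition from this screen was summarized as S(90), the fraction of kinases inhibited by more than 90%.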

Serine/threonine-protein kinase MRCK beta (Homo sapiens), sequence (Q9Y5S2 whole entry): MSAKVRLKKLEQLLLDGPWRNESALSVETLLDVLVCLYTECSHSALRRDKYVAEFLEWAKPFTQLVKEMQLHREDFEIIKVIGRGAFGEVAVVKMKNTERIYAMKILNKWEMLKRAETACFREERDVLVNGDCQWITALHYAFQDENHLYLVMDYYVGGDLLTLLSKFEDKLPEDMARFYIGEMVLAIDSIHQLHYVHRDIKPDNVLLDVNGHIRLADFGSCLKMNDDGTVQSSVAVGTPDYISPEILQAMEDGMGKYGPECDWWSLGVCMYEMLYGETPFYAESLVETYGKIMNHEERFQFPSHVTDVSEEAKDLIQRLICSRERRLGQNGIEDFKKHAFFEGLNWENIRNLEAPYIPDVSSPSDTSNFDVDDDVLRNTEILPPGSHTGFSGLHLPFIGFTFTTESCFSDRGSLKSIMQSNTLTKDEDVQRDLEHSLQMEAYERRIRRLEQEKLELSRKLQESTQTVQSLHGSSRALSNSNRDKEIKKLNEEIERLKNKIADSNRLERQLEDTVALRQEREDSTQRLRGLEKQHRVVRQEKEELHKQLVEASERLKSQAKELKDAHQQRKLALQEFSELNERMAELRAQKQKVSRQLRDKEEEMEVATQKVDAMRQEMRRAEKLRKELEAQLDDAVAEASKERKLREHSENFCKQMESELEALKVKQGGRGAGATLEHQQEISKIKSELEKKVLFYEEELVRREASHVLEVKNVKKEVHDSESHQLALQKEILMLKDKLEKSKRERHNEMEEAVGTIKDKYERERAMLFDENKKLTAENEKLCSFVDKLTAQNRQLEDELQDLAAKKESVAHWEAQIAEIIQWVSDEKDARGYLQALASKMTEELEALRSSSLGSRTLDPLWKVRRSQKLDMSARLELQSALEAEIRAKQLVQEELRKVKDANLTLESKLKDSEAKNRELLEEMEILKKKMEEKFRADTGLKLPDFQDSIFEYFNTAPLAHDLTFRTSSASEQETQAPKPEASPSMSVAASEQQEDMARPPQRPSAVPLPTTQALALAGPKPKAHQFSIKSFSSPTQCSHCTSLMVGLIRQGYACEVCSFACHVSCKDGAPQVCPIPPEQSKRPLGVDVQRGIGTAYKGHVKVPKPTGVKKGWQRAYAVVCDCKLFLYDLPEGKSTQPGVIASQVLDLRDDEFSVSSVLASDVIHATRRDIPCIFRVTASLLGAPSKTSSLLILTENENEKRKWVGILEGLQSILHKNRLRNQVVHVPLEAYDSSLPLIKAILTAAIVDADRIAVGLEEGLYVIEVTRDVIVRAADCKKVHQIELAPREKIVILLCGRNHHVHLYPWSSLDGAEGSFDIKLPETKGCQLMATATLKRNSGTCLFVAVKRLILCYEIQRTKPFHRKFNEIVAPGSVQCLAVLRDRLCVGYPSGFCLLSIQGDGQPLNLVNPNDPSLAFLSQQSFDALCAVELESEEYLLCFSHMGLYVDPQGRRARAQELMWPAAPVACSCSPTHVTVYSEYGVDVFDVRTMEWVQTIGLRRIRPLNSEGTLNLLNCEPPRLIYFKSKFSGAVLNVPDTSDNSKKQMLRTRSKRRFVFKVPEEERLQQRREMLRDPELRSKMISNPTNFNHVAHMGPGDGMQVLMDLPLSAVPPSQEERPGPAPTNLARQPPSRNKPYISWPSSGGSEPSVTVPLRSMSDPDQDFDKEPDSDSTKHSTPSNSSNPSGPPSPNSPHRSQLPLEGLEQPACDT
Mast/stem cell growth factor receptor Kit (Homo sapiens), sequence (P10721 whole entry): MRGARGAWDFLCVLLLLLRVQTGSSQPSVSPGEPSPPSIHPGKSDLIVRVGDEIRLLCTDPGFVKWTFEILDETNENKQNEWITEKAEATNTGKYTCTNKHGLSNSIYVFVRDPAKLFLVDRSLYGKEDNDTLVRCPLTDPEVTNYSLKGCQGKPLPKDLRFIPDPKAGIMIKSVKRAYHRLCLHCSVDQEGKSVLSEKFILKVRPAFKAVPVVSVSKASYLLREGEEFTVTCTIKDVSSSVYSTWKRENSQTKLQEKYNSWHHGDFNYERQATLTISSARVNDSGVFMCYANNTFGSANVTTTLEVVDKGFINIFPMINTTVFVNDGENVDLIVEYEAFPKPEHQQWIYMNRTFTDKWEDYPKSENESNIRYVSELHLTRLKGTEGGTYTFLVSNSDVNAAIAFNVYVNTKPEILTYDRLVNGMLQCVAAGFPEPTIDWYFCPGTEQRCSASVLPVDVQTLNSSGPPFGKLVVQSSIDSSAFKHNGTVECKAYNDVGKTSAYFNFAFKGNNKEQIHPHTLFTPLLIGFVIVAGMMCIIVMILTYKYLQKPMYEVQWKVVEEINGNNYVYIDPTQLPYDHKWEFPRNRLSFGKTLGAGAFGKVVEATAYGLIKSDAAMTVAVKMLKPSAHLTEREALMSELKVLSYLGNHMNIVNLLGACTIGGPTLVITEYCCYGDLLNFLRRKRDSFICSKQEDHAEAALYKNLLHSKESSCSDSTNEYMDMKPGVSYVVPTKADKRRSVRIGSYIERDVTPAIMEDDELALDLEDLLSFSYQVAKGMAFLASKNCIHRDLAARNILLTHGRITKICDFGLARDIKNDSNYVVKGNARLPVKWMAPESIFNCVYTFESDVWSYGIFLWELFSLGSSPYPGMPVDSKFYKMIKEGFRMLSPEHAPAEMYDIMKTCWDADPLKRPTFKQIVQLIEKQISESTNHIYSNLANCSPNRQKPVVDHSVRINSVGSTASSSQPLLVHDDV
Ephrin type-A receptor 5 (Homo sapiens), sequence (P54756 whole entry): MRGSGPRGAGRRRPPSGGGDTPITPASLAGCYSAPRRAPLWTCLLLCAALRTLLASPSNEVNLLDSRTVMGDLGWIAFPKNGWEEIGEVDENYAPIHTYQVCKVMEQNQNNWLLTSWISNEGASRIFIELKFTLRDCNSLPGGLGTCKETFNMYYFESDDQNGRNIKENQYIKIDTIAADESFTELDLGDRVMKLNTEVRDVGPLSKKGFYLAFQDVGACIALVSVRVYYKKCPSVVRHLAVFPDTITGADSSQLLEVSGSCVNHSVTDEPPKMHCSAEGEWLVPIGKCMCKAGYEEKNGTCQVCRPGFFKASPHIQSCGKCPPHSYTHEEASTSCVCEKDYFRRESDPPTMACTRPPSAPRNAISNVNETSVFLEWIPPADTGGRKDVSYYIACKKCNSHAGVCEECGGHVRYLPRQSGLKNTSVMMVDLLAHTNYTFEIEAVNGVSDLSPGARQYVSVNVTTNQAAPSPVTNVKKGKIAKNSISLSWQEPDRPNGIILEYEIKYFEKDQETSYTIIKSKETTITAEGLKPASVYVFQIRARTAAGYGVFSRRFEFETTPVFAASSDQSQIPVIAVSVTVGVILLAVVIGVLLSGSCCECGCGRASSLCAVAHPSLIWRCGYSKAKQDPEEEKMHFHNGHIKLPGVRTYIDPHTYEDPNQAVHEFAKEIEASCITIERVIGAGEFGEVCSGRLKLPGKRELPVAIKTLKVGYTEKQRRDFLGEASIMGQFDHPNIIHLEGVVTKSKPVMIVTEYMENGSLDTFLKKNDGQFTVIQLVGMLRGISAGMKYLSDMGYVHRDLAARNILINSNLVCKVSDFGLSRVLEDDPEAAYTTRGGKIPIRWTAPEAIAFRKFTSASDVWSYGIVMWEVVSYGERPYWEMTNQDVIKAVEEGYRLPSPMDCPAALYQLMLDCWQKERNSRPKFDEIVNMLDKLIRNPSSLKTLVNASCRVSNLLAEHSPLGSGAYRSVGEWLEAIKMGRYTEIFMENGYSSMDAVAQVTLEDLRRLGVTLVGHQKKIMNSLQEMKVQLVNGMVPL
Serine/threonine-protein kinase 16 (Homo sapiens), sequence (O75716 whole entry): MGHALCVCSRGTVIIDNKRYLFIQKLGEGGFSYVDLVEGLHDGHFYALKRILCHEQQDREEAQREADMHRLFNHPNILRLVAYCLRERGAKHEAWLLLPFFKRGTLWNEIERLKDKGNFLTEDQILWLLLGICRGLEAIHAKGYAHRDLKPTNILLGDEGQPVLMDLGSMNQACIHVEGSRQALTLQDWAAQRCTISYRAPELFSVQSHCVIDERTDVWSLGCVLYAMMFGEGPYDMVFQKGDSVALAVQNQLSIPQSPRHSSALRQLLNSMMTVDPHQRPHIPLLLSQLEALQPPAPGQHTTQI

Compound | inhibition [1] | inhibition [2] | inhibition [3] | inhibition [4] | inhibition [5] | inhibition [6]
CN1CCN(c2ccc(-c3cnc4c(c3)N(Cc3cc(F)ccc3F)CCN4)cn2)CC1 | < 50% | < 50% | < 50% | < 50% | 56.5% | < 50%
CN1CCN(c2ccc(-c3cnc4c(c3)N(Cc3c(F)ccc(F)c3Cl)CCN4)cn2)CC1 | < 50% | < 50% | < 50% | < 50% | 73% | < 50%
CC(=O)N1CCN(c2cc(-c3cnc4c(c3)N(Cc3cc(Cl)ccc3C(F)(F)F)CCN4)ccn2)CC1 | < 50% | < 50% | < 50% | < 50% | 75% | < 50%
FC(F)(F)c1ccc(Cl)cc1CN1CCNc2ncc(-c3ccnc(N4CCNCC4)c3)cc21 | < 50% | < 50% | < 50% | < 50% | 96% | < 50%
CN1CCN(c2ccc(-c3cnc4c(c3)N(Cc3cc(Cl)ccc3C(F)(F)F)CCN4)cn2)CC1 | < 50% | < 50% | < 50% | < 50% | < 50% | < 50%
CN1CCN(c2ccc(-c3cnc4c(c3)N(Cc3cc(Cl)ccc3Cl)CCN4)cn2)CC1 | < 50% | < 50% | < 50% | < 50% | 87% | < 50%

Next, values leading:

inhibition [1] | inhibition [2] | inhibition [3] | inhibition [4] | inhibition [5] | inhibition [6] | Compound
– | < 50% | < 50% | – | 89.5% | < 50% | O=C(c1ccc(-c2cnc3c(c2)N(Cc2cc(Cl)ccc2C(F)(F)F)CCN3)cc1)N1CCC(N2CCCC2)CC1
– | < 50% | < 50% | – | < 50% | < 50% | O=C(c1ccc(-c2cnc3c(c2)N(Cc2cc(Cl)ccc2C(F)(F)F)CCN3)cc1)N1CCCCC1
– | < 50% | < 50% | – | < 50% | < 50% | COC1CCN(C(=O)c2ccc(-c3cnc4c(c3)N(Cc3cc(Cl)ccc3C(F)(F)F)CCN4)cc2)CC1
– | < 50% | < 50% | – | < 50% | < 50% | O=C(O)c1ccc(-c2cnc3c(c2)N(Cc2cc(Cl)ccc2C(F)(F)F)CCN3)cc1
